# ERb coact inh – blocks coactivator binding to human estrogen receptor beta; Q92731; TR-FRET ER-beta LBD / SRC1-Cy5 peptide binding; receptor agonist-loaded with 1 µM estradiol; inhibition, % at 25.6 µM; 86,000 tested, 1.3% active;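 active = compounds whose percent inhibition of the receptor-coactivator binding signal exceeds about 50% in the single-dose screen, limit read from the data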
# SF-1 act – SF-1 (human) activation | CHO-K1 Gal4-SF-1 LBD luciferase reporter; % increase over DMSO SF-1-specific signal | Q13285 | 65,000 tested, 1.9% active | activation, % at 10 µM;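 active = activation above the mean activation of all tested compounds plus 3 SD, cut at about 50% in these data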
#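 System: CHO-K1 cells with Gal4–hSF-1 LBD chimera plus Gal4-driven luciferase; quantity: 4,000 CHO-K1 cells per well; compound: one dose, 10 µM compound, 1% DMSO; times: 20 h compound treatment, 37 °C; measured by: SteadyLite luciferase luminescence; read-out: percent activation versus DMSO; benchmarks: DMSO and mock-transfected background; replicates: one test per compound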
# BAP1 inh – human BAP1 deubiquitinase inhibition | Q92560 | recombinant BAP1, Ub-AMC hydrolysis fluorescence kinetic; hits give low values | calls only at 20 µM | 72,000 tested, 0.48% active;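 active = activity remaining at or below 50% of control, provided the compound also passes the data quality filters; inactive = the rest, including low values that fail the filters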
# ERa SRC1 pot – enhances coactivator binding to human estrogen receptor alpha. TR-FRET ERalpha-LBD/SRC-Cy5 coactivator binding, 2 h; 100 = basal binding, no effect. coactivator binding (% of control), % at 25.6 µM. 86,000 tested, 1.3% active. AID 639; in the data active = activity above about 200%;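 note: binding measured in presence of low estradiol as agonist stimulus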
# Target sequence (P03372 whole entry, looked up, the tested form may be a part): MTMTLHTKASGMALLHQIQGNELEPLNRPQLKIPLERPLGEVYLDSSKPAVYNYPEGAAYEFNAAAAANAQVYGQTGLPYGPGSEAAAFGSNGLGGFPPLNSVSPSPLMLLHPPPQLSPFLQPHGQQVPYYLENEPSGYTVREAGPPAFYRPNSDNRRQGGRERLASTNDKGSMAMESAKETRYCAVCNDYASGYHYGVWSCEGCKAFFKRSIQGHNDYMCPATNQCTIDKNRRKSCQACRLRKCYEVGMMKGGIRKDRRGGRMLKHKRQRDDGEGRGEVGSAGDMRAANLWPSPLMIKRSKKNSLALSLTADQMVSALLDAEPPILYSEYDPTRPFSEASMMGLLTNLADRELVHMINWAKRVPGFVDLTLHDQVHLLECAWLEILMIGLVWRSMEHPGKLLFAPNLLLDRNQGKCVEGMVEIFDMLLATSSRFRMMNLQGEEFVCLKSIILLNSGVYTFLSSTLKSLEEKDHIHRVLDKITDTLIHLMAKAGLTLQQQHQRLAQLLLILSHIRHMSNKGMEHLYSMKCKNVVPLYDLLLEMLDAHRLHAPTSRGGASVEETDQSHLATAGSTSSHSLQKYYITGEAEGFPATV
# RORA act – activators of human nuclear receptor RORA. P35398. CHO-K1 Gal4-RORA LBD luciferase reporter, luminescence; percent increase over mock-subtracted basal signal. activation, % at 10 µM. 65,000 tested, 1.5% active;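 active = activation above the mean of all tested compounds plus 3 SD, cut at about 49% in these data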
# ERa coact inh – ER-alpha (human) coactivator binding inhibition; 86,000 tested, 1.7% active; AID 629; P03372; inhibition, % at 25.6 µM; TR-FRET ER-alpha LBD / SRC-1 peptide, estradiol-bound; in the data active = inhibition above about 50%
# BAP1 inh confirm – BAP1 (human) enzyme inhibition, confirmed | shares compounds with BAP1 inh | purified BAP1, Ub-ethyl ester hydrolysis, HPLC; hits give low values | % of control activity, % at 20 µM | 310 tested, 8% active | AID 753;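 active = percent of control activity at or below 60%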
# A number is an active result; - = inactive; . = no result shown; + = active, no number; [ ] = remark or other dose. In the library only some 5.1% were active in any assay of this set; here they are far more common.
SMILES,ERb coact inh,SF-1 act,BAP1 inh,ERa SRC1 pot,RORA act,ERa coact inh,BAP1 inh confirm
NC(=O)c1ccccc1N/C=C/C(=O)c1ccco1,-,-,+,-,-,-,-
Cc1nc2c(oc3ccc(Br)cc32)c(=O)[nH]1,.,.,-,.,.,.,.
Clc1ccc(C2Nc3ccccc3-n3cccc32)cc1 (configuration not stated),-,-,+,-,-,-,-
CCOC(=O)c1c(NC(=O)c2ccc(-n3cnnn3)cc2)sc2c1CCCC2,-,-,+,-,-,-,-
COc1ccc(C2CC(c3cccs3)=Nc3ccccc3S2)c(OC)c1 (configuration not stated),.,.,-,.,.,.,.
CC(C)(C)n1nc2c(c1NC(=O)c1cccc(C(F)(F)F)c1)CSC2,.,.,-,.,.,.,.
COc1nc2c(C)cccc2cc1-c1noc(-c2ccco2)n1,-,-,+,-,-,55[fluorescence artefact?],-
COc1ccc(OC)c(NC(=O)c2cc(-c3ccc(C)cc3O)n[nH]2)c1,-,-,+,-,-,70,-
CCSc1nc2c(c(=O)n1C1CCOC(C)(C)C1)C1(CCCCC1)Cc1ccccc1-2 (configuration not stated),.,.,-,.,.,.,.
Cc1nc(Nc2cccc(C(F)(F)F)c2)nc2c1C(=O)CC(C)C2 (configuration not stated),-,-,+,-,-,-,-
Cc1cccc(-c2cc3nc4c(c(N5CCOCC5)n3n2)CCCC4)c1,-,-,+,-,-,-,-
O=c1oc(-c2cc3ccccc3o2)nc2sc3c(c12)CCCC3,.,-,+,.,-,.,-
CCOC(=O)N1CCN(c2ncnc3c2cnn3-c2ccc(OC)cc2)CC1,-,-,-,-,-,-,-
N#Cc1cc(-c2ccccc2)nn1-c1ccccc1,-,-,+,-,-,-,-
O=C(CN(Cc1ccccc1)S(=O)(=O)c1ccc2c(c1)OCCO2)Nc1ccc2c(c1)OCCO2,.,-,+,.,-,.,-
Cn1c(SCC(=O)N2CCN(c3ccccc3)CC2)nnc1-c1cc2ccccc2o1,-,-,-,-,-,-,.
CC(=O)Nc1ccc(Nc2ncnc3c2cnn3-c2ccc(C)cc2C)cc1,-,.,.,-,.,-,.
CCOC(=O)c1c(C)nc2c(C)cccn12,-,.,.,-,.,-,.
O=C(O)c1oc2ccc(Br)cc2c1-n1cccc1,-,-,+,-,-,-,-
COc1cccc(C(=O)Nc2cccc(-c3nnc(-c4ccco4)o3)c2)c1,-,.,.,-,.,-,.
CC(=O)N1CCN(c2ccc(NC(=O)c3ccc4c(c3)OCCO4)cc2)CC1,-,-,-,-,-,-,.
O=C(C1CCN(c2nnc(-n3cccc3)s2)CC1)N1CCN(c2cccc(C(F)(F)F)c2)CC1,-,-,+,-,-,-,-
Cc1ccc([N+](=O)[O-])cc1N1C(=O)C2C3C=CC(C4CC34)C2C1=O (configuration not stated),.,.,-,.,.,.,.
COC(=O)c1ccccc1NC(=O)c1cc2sccc2n1C,-,-,.,-,-,-,.
O=C(CCS(=O)(=O)c1ccccc1)Nc1nc2c(s1)COc1ccccc1-2,-,-,+,-,-,-,-
SMILES,ERb coact inh,SF-1 act,BAP1 inh,ERa SRC1 pot,RORA act,ERa coact inh,BAP1 inh confirm
Cc1cc(C(=O)Nc2nc3c(s2)CCCC3)cs1,-,-,-,-,-,-,.
Cn1c(C(=O)N2CCCc3ccccc32)cc2c(=O)n3ccccc3nc21,-,-,+,-,-,-,-
C=CCc1ccccc1OCCn1ccnc1,-,-,+,-,-,-,-
COc1ccc(-c2nn(C)c(=O)c3ccccc23)cc1NC(=O)Cn1nc(C)c2ccccc2c1=O,50[fluorescence artefact?],-,+,287[fluorescence artefact?],-,63,-
O=C(Nc1nc2ccc(Cl)cc2s1)c1ccc(Br)o1,.,-,+,.,54,.,-
Cc1sc(NC(=O)CSc2nnc(COc3ccccc3)n2C)c(C#N)c1C,-,-,-,-,-,-,.
CCCCC1(O)CCCC1O (configuration not stated),.,.,-,.,.,.,.
Cc1c(N2C(=O)c3ccc4c5c(ccc(c35)C2=O)CC4)c(=O)n(-c2ccccc2)n1C,92[fluorescence artefact?],-,+,-,-,95[fluorescence artefact?],-
COc1ccc(S(=O)(=O)Nc2ccccc2C(=O)NCc2ccco2)cc1,-,-,+,-,-,-,-
CCCCCCn1c(SCCCC)nc2c1c(=O)[nH]c(=O)n2C,-,-,+,-,-,-,-
